The subject of assay [1] is Mycolicibacterium smegmatis MC2 155. In words: Inhibition of Multidrug resistance efflux pump in Mycobacterium smegmatis mc2 155 assessed as modulation of EtBr-mediated antibacterial activity measuring fractional inhibitory concentration index at 64 mg/L after 72 hrs by MTT assay. A digest of the protocol:
(§1)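 Checkerboard-type modulation by broth dilution in MHB with DMSO-dissolved modulators: either modulator held constant (half its MIC) with two-fold serially diluted antibiotic/EtBr, or antibiotic fixed with modulator serially diluted. Final inoculum 5 × 10^5 cfu/mL, 37 °C, 72 h, MTT read-out. Modulation factor quantifies shift in antibiotic/EtBr MIC; FICI assesses combination effect.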

The test system is the same in assay [2]. Briefly: Inhibition of Multidrug resistance efflux pump in Mycobacterium smegmatis mc2 155 assessed as modulation of ciprofloxacin-mediated antibacterial activity measuring ratio of ciprofloxacin MIC to ciprofloxacin and compound MIC at 64 mg/L after 72 hrs by MTT assay. Summed up:
as §1
Background: Tetrazolium dyes change colour on reduction, which living cells bring about.

Assay [3] has the same test system. Briefly: Inhibition of Multidrug resistance efflux pump in Mycobacterium smegmatis mc2 155 assessed as modulation of EtBr-mediated antibacterial activity measuring reduction in MIC at 1/2 of MIC after 72 hrs by MTT assay relative to control. Summed up: as §1
Assay [4] has the same test system. Briefly: Inhibition of Multidrug resistance efflux pump in Mycobacterium smegmatis mc2 155 assessed as modulation of rifampicin-mediated antibacterial activity measuring fractional inhibitory concentration index at 64 mg/L after 72 hrs by MTT assay. A digest of the protocol: as §1
The test system is the same in assay [5]. In words: Inhibition of Multidrug resistance efflux pump in Mycobacterium smegmatis mc2 155 assessed as EtBr accumulation measuring relative fluorescence at half the MIC measured for 60 mins by spectrophotometry relative to control. A digest of the protocol: (§2)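 Overnight 7H9/ADC culture (37 °C, 100 rpm) centrifuged and resuspended in PBS with 0.05% Tween 80 to OD600 0.4. Cells mixed 1:1 with test solutions containing 0.5 mg/L EtBr and 0.4% glucose, compounds from MIC down to 1/16 MIC. Fluorescence (ex 531/em 590 nm) read every 50 s at 37 °C for 60 min; repeated at least three times.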

The test system is the same in assay [6]. In words: Inhibition of Multidrug resistance efflux pump in Mycobacterium smegmatis mc2 155 assessed as modulation of isoniazid-mediated antibacterial activity measuring ratio of isoniazid MIC to isoniazid and compound MIC at 64 mg/L after 72 hrs by MTT assay. Summed up: as §1
Assay [7] concerns Mycolicibacterium smegmatis. Briefly: Antibacterial activity against Mycobacterium smegmatis mc2 155 after 72 hrs by MTT assay. Type of assay: functional. Conditions: str. MC2 155, 72 h. A digest of the protocol: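 Broth dilution in Mueller-Hinton broth; compounds dissolved in DMSO, two-fold serial dilutions; inoculum adjusted to McFarland 0.5 and diluted to final 5 × 10^5 cfu/mL; cells pre-grown on Columbia blood agar with 5% horse blood, 37 °C, 72 h. Plates incubated 37 °C for 72 h; MIC read after MTT as lowest concentration inhibiting growth.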

In assay [8] the test system is Mycolicibacterium smegmatis MC2 155. In words: Inhibition of Multidrug resistance efflux pump in Mycobacterium smegmatis mc2 155 assessed as modulation of EtBr-mediated antibacterial activity measuring ratio of EtBr MIC to EtBr and compound MIC at 64 mg/L after 72 hrs by MTT assay. A digest of the protocol: as §1
Assay [9] has the same test system. Briefly: Inhibition of Multidrug resistance efflux pump in Mycobacterium smegmatis mc2 155 assessed as modulation of rifampicin-mediated antibacterial activity measuring reduction in MIC at 1/2 of MIC after 72 hrs by MTT assay relative to control. Summed up: as §1
Assay [10] shares this test system. Briefly: Inhibition of Multidrug resistance efflux pump in Mycobacterium smegmatis mc2 155 assessed as inhibition of EtBr efflux measuring normalized fluorescence at half the MIC measured for 60 mins by spectrophotometry relative to control.
Assay [11] has the same test system. In words: Inhibition of Multidrug resistance efflux pump in Mycobacterium smegmatis mc2 155 assessed as modulation of ethambutol-mediated antibacterial activity measuring ratio of ethambutol MIC to ethambutol and compound MIC at 64 mg/L after 72 hrs by MTT assay. Summed up: as §1
The test system is the same in assay [12]. In words: Inhibition of Multidrug resistance efflux pump in Mycobacterium smegmatis mc2 155 assessed as modulation of rifampicin-mediated antibacterial activity measuring ratio of rifampicin MIC to rifampicin and compound MIC at 64 mg/L after 72 hrs by MTT assay. A digest of the protocol: as §1
For assay [13] the test system is unchanged. In words: Inhibition of Multidrug resistance efflux pump in Mycobacterium smegmatis mc2 155 assessed as modulation of ethambutol-mediated antibacterial activity measuring ratio of ethambutol MIC to ethambutol and compound MIC at 32 mg/L after 72 hrs by MTT assay. Summed up: as §1
For assay [14] the test system is unchanged. In words: Inhibition of Multidrug resistance efflux pump in Mycobacterium smegmatis mc2 155 assessed as modulation of rifampicin-mediated antibacterial activity measuring fractional inhibitory concentration index at 32 mg/L after 72 hrs by MTT assay. Summed up:
as §1

Assay [15] shares this test system. In words: Inhibition of Multidrug resistance efflux pump in Mycobacterium smegmatis mc2 155 assessed as modulation of ciprofloxacin-mediated antibacterial activity measuring ratio of ciprofloxacin MIC to ciprofloxacin and compound MIC at 32 mg/L after 72 hrs by MTT assay. A digest of the protocol:
as §1

For assay [16] the test system is unchanged. In words: Inhibition of Multidrug resistance efflux pump in Mycobacterium smegmatis mc2 155 assessed as modulation of isoniazid-mediated antibacterial activity measuring ratio of isoniazid MIC to isoniazid and compound MIC at 32 mg/L after 72 hrs by MTT assay. A digest of the protocol:
as §1

The test system is the same in assay [17]. Briefly: Inhibition of Multidrug resistance efflux pump in Mycobacterium smegmatis mc2 155 assessed as modulation of rifampicin-mediated antibacterial activity measuring ratio of rifampicin MIC to rifampicin and compound MIC at 32 mg/L after 72 hrs by MTT assay. A digest of the protocol: as §1
Assay [18] has the same test system. In words: Inhibition of Multidrug resistance efflux pump in Mycobacterium smegmatis mc2 155 assessed as modulation of EtBr-mediated antibacterial activity measuring ratio of EtBr MIC to EtBr and compound MIC at 32 mg/L after 72 hrs by MTT assay. Summed up: as §1
Assay [19] shares this test system. Briefly: Inhibition of Multidrug resistance efflux pump in Mycobacterium smegmatis mc2 155 assessed as modulation of EtBr-mediated antibacterial activity measuring fractional inhibitory concentration index at 32 mg/L after 72 hrs by MTT assay. Summed up:
as §1

For assay [20] the test system is unchanged. Briefly: Inhibition of Multidrug resistance efflux pump in Mycobacterium smegmatis mc2 155 assessed as inhibition of EtBr efflux measuring relative fluorescence at lower MIC measured for 60 mins by spectrophotometry relative to control.
The test system is the same in assay [21]. In words: Inhibition of Multidrug resistance efflux pump in Mycobacterium smegmatis mc2 155 assessed as EtBr accumulation measuring relative fluorescence at lower MIC measured for 60 mins by spectrophotometry relative to control. A digest of the protocol:
as §2

The test system is the same in assay [22]. In words: Inhibition of Multidrug resistance efflux pump in Mycobacterium smegmatis mc2 155 assessed as EtBr accumulation measuring relative fluorescence at MIC measured for 60 mins by spectrophotometry relative to control. Summed up:
as §2

For assay [23] the test system is unchanged. Briefly: Inhibition of Multidrug resistance efflux pump in Mycobacterium smegmatis mc2 155 assessed as EtBr accumulation measuring relative fluorescence at 1/8 of MIC measured for 60 mins by spectrophotometry relative to control. A digest of the protocol: as §2
Assay [24] shares this test system. In words: Inhibition of Multidrug resistance efflux pump in Mycobacterium smegmatis mc2 155 assessed as inhibition of EtBr efflux measuring relative fluorescence at 1/8 of MIC measured for 60 mins by spectrophotometry relative to control.
Assay [25] shares this test system. In words: Inhibition of Multidrug resistance efflux pump in Mycobacterium smegmatis mc2 155 assessed as EtBr accumulation measuring relative fluorescence at 1/4 of MIC measured for 60 mins by spectrophotometry relative to control. Summed up:
as §2

Assay [26] shares this test system. In words: Inhibition of Multidrug resistance efflux pump in Mycobacterium smegmatis mc2 155 assessed as modulation of rifampicin-mediated antibacterial activity measuring ratio of rifampicin MIC to rifampicin and compound MIC at 4 mg/L after 72 hrs by MTT assay. Summed up: as §1
For assay [27] the test system is unchanged. Briefly: Inhibition of Multidrug resistance efflux pump in Mycobacterium smegmatis mc2 155 assessed as modulation of EtBr-mediated antibacterial activity measuring ratio of EtBr MIC to EtBr and compound MIC at 4 mg/L after 72 hrs by MTT assay. A digest of the protocol:
as §1

For assay [28] the test system is unchanged. Briefly: Inhibition of Multidrug resistance efflux pump in Mycobacterium smegmatis mc2 155 assessed as modulation of isoniazid-mediated antibacterial activity measuring ratio of isoniazid MIC to isoniazid and compound MIC at 4 mg/L after 72 hrs by MTT assay. Summed up: as §1

This note sets out measurements from ChEMBL document CHEMBL2021785, “Compounds of Alpinia katsumadai as potential efflux inhibitors in Mycobacterium smegmatis” (2012).

Converted amounts (≈) assume the structure as drawn. The source made the active and inactive calls. The rule behind the calls is not given here.

Broadly, the MIC is the lowest concentration found to suppress growth. In the case of `O[C@@H](CCc1ccccc1)C[C@H](O)/C=C/c1ccccc1`, the fractional inhibitory concentration index (FICI) was 0.25 in assay [1] and 0.75 in assay [4]. Besides, the Ratio was found to be 2 in [2]; 2 in assay [6]; 8 in assay [8]; 2 in assay [11]; 4 in [12]. The fold change (FC) in assay [3] and in assay [9] was 4 throughout. Also, the RFU in [5] was 16500. This molecule had an MIC in assay [7] of no less than 128 µg/mL. For the same molecule, the normalized EtBr fluorescence relative to control in [10] worked out at 0.746.
`O=C(O)c1cn(C2CC2)c2cc(N3CCNCC3)c(F)cc2c1=O` [CIPROFLOXACIN] showed an MIC in [7] of 0.125 µg/mL (≈ 0.377 µM).
Take `O=C(CCc1ccccc1)C[C@@H](O)/C=C/c1ccccc1`: the fold change (FC) in assay [3] and in assay [9] was 4 in each case. Also, the Ratio in assay [13] amounted to 1; in assay [15], 2; in [16] it was 1; in assay [17] it was 4; in assay [18] it was 8. Further, in [5], the RFU turned out to be 15100. For the same molecule, the figures for the fractional inhibitory concentration index (FICI) in assay [14] and in assay [19] were 0.75 and 0.25, respectively. This molecule returned an MIC in [7] of 64 µg/mL (≈ 228 µM). Moreover, the normalized EtBr fluorescence relative to control in assay [10] is 0.72.
`NNC(=O)c1ccncc1` [ISONIAZID]: the MIC in assay [7] was found to be 4 µg/mL (≈ 29.2 µM).
In the case of `O=C(/C=C/C=C/c1ccccc1)CCc1ccccc1`, the fractional inhibitory concentration index (FICI) in assay [1] was determined as 0.27; in [4], 0.28. The inhibition entry in assay [20] and in assay [21] was “Dose-dependent effect” in each case. In addition, the Ratio in [2] was 1; in [6], 1; in [8], 4; in [11] it was 1; in assay [12] it was 4. Besides, the fold change (FC) in [3] and in [9] was 4 throughout. Moreover, the RFU in assay [5] was found to be 19400. Besides, the inhibition result in [22], in [23], in assay [24] and in assay [25] was “Active” each time. Besides, the minimal inhibitory concentration (MIC) in assay [7] was no less than 128 µg/mL. Also, the normalized EtBr fluorescence relative to control in assay [10] was determined as 0.806.
As for `CCCCCCCCCCCCCCCC(=O)O` [PALMITIC ACID], the Ratio was found to be 0.5 in [6] and 1 in assay [8]. In addition, the MIC in [7] was found to be 128 µg/mL (≈ 499 µM).
On to `CCCCCCCC/C=C\CCCCCCCC(=O)O` [OLEIC ACID], for which the Ratio came out at 4 in assay [26], 1 in assay [27] and 1 in [28]. The MIC in assay [7] is 8 µg/mL (≈ 28.3 µM).
In the case of `COc1ccc(CCN(C)CCCC(C#N)(c2ccc(OC)c(OC)c2)C(C)C)cc1OC` (configuration not stated) [VERAPAMIL], it took 512 µg/mL (≈ 1130 µM) to inhibit growth in assay [7] (MIC).
